Experimental data reported in ChEMBL document CHEMBL1122774, “Tri- and tetrapeptide analogues of kinins as potential renal vasodilators” (J Med Chem, 1984).
Square brackets hold non-standard residues; d marks the D form. Peptide text beside a SMILES is read from it. * marks the point of attachment. ξ: configuration not given here. Butanoyl(4-(4-HOPh)) = O=C(CCCc1ccc(O)cc1)*; Hydrocinnamoyl = O=C(CCc1ccccc1)*; ξαMeF = CC(N)(Cc1ccccc1)C(=O)O; PhAc = O=C(Cc1ccccc1)*; Bz = O=C(c1ccccc1)*

Tests used:
Canis familiaris [1] = test: In vivo percent change in canine mean arterial blood pressure (MABP) at 3 ug/Kg/min.; assay type: functional, Canis lupus familiaris
Procedure, shortened: (§1)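 Primary screen in anesthetized dogs (7-17 kg). Drug infused separately at 3, 30 and 300 µg/(kg min), each infusion lasting 5 min, at about 15-min intervals. Read-outs are renal blood flow, mean arterial blood pressure, heart rate, and RVR (MABP / mean RBF), as percent change. Significance thresholds are defined per number of dogs; n = 1-3 dogs.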

Canis familiaris [2] = test: In vivo percent change in canine renal vascular resistance (RVR) at 300 ug/Kg/min.; assay type: functional, Canis lupus familiaris; procedure, shortened: as §1
Canis familiaris [3] = test: In vivo percent change in canine heart rate at 30 ug/Kg/min.; assay type: functional, Canis lupus familiaris; procedure, shortened: as §1
Canis familiaris [4] = test: In vivo percent change in canine mean arterial blood pressure (MABP) at 300 ug/Kg/min.; assay type: functional, Canis lupus familiaris; procedure, shortened: as §1
Canis familiaris [5] = test: In vivo percent change in renal blood flow at 30 ug/Kg/min.; assay type: functional, Canis lupus familiaris, Kidney; procedure, shortened: as §1
Canis familiaris [6] = test: In vivo percent change in canine heart rate at 3 ug/Kg/min.; assay type: functional, Canis lupus familiaris; procedure, shortened: as §1
Canis familiaris [7] = test: In vivo percent change in canine renal vascular resistance (RVR) at 30 ug/Kg/min.; assay type: functional, Canis lupus familiaris; procedure, shortened: as §1
Canis familiaris [8] = test: In vivo percent change in canine renal vascular resistance (RVR) at 3 ug/Kg/min.; assay type: functional, Canis lupus familiaris; procedure, shortened: as §1
Canis familiaris [9] = test: In vivo percent change in canine mean arterial blood pressure (MABP) at 30 ug/Kg/min.; assay type: functional, Canis lupus familiaris; procedure, shortened: as §1
Canis familiaris [10] = test: In vivo percent change in canine renal blood flow (RBF) at 300 ug/Kg/min.; assay type: functional, Canis lupus familiaris, Kidney; procedure, shortened: as §1
Canis familiaris [11] = test: In vivo percent change in canine renal blood flow (RBF) at 3 ug/Kg/min.; assay type: functional, Canis lupus familiaris, Kidney; procedure, shortened: as §1
Canis familiaris [12] = test: In vivo percent change in canine heart rate at 300 ug/Kg/min.; assay type: functional, Canis lupus familiaris; procedure, shortened: as §1
Canis familiaris [13] = test: Renal vasodilator activity in anesthetized dogs and percent change in heart rate (HR) was determined at 30 ug/kg min; assay type: functional, Canis lupus familiaris; procedure, shortened: as §1
Canis familiaris [14] = test: Renal vasodilator activity in anesthetized dogs and percent change in heart rate (HR) was determined at 3 ug/kg min; assay type: functional, Canis lupus familiaris; procedure, shortened: as §1
Canis familiaris [15] = test: Renal vasodilator activity in anesthetized dogs and percent change in renal blood flow (RBF) was determined at 300 ug/kg min; assay type: functional, Canis lupus familiaris, Kidney; procedure, shortened: as §1
Canis familiaris [16] = test: Renal vasodilator activity in anesthetized dogs and percent change in renal vascular resistance (RVR) was determined at 3 ug/kg min; assay type: functional, Canis lupus familiaris; procedure, shortened: as §1
Canis familiaris [17] = test: Renal vasodilator activity in anesthetized dogs and percent change in renal blood flow (RBF) was determined at 30 ug/kg min; assay type: functional, Canis lupus familiaris, Kidney; procedure, shortened: as §1
Canis familiaris [18] = test: Renal vasodilator activity in anesthetized dogs and percent change in mean arterial blood pressure (MABP) was determined at 3 ug/kg min; assay type: functional, Canis lupus familiaris; procedure, shortened: as §1
Canis familiaris [19] = test: Renal vasodilator activity in anesthetized dogs and percent change in heart rate (HR) was determined at 300 ug/kg min; assay type: functional, Canis lupus familiaris; procedure, shortened: as §1
Canis familiaris [20] = test: Renal vasodilator activity in anesthetized dogs and percent change in mean arterial blood pressure (MABP) was determined at 30 ug/kg min; assay type: functional, Canis lupus familiaris; procedure, shortened: as §1
Canis familiaris [21] = test: Renal vasodilator activity in anesthetized dogs and percent change in renal blood flow (RBF) was determined at 3 ug/kg min; assay type: functional, Canis lupus familiaris, Kidney; procedure, shortened: as §1
Canis familiaris [22] = test: Renal vasodilator activity in anesthetized dogs and percent change in mean arterial blood pressure (MABP) was determined at 300 ug/kg min; assay type: functional, Canis lupus familiaris; procedure, shortened: as §1
Canis familiaris [23] = test: Renal vasodilator activity in anesthetized dogs and percent change in renal vascular resistance (RVR) was determined at 300 ug/kg min; assay type: functional, Canis lupus familiaris; procedure, shortened: as §1
Canis familiaris [24] = test: Renal vasodilator activity in anesthetized dogs and percent change in renal vascular resistance (RVR) was determined at 30 ug/kg min; assay type: functional, Canis lupus familiaris; procedure, shortened: as §1
Canis familiaris [25] = test: Renal vasodilator activity in anesthetized dogs and percent change in renal vascular resistance (RVR) was determined at 30 ug/Kg/min; assay type: functional, Canis lupus familiaris; procedure, shortened: as §1

SMILES | Change (Canis familiaris [1]) [%] | Change (Canis familiaris [2]) [%] | Change (Canis familiaris [3]) [%] | Change (Canis familiaris [4]) [%] | Change (Canis familiaris [5]) [%] | Change (Canis familiaris [6]) [%] | Change (Canis familiaris [8]) [%] | Change (Canis familiaris [9]) [%] | Change (Canis familiaris [13]) [%] | Change (Canis familiaris [14]) [%] | Change (Canis familiaris [15]) [%] | Change (Canis familiaris [16]) [%] | Change (Canis familiaris [17]) [%] | Change (Canis familiaris [18]) [%] | Change (Canis familiaris [19]) [%] | Change (Canis familiaris [20]) [%] | Change (Canis familiaris [21]) [%] | Change (Canis familiaris [22]) [%] | Change (Canis familiaris [23]) [%] | Change (Canis familiaris [24]) [%] | further results
CC(CN[C@@H](CCCN=C(N)N)C(=O)O)(Cc1ccccc1)NC(=O)[C@@H]1CCCN1 (stereo partly specified) | 1 | -11 | 4 | -5 | 8 | 0 | 1 | 1 | – | – | – | – | – | – | – | – | – | – | – | – | Change (Canis familiaris [7]): -6%; Change (Canis familiaris [10]): 7%; Change (Canis familiaris [11]): 0%; Change (Canis familiaris [12]): -7%
CC(Cc1ccccc1)(NC(=O)[C@@H]1CCCN1C(=O)CCc1ccccc1)C(=O)N[C@@H](CCCN=C(N)N)C(=O)O (stereo partly specified) (Hydrocinnamoyl-Pro-[ξαMeF]-Arg-OH) | – | – | – | – | – | – | – | – | 1 | 8 | 1 | -7 | 2 | -2 | -1 | -3 | 5 | 1 | 0 | -5 | –
N=C(N)NCCC[C@H](NC(=O)[C@H](Cc1ccccc1)NC(=O)[C@@H]1CCCN1)C(=O)O (H-Pro-Phe-Arg-OH) | – | – | – | – | – | – | – | – | 3 | -6 | -3 | -5 | 3 | -1 | 6 | 1 | 4 | -4 | 0 | -2 | –
CC(Cc1ccccc1)(NC(=O)[C@@H]1CCCN1)C(=O)N[C@@H](CCCN=C(N)N)C(=O)O (stereo partly specified) (H-Pro-[ξαMeF]-Arg-OH) | – | – | – | – | – | – | – | – | 0 | -0.7 | 7.3 | 0.3 | 9.3 | 1 | 0 | -0.3 | 1.3 | -0.7 | -5.3 | -7.3 | –
CC(Cc1ccc(O)cc1)(NC(=O)[C@@H]1CCCN1C(=O)CCCc1ccc(O)cc1)C(=O)NCCCN.Cl (stereo partly specified) | -2 | 8.5 | 4 | 0 | 3.5 | 1.5 | -9.5 | 1 | – | – | – | – | – | – | – | – | – | – | – | – | Change (Canis familiaris [25]): -3%; Change (Canis familiaris [10]): 10%; Change (Canis familiaris [11]): 8.5%; Change (Canis familiaris [12]): 3.5%
CC(Cc1ccccc1)(NC(=O)[C@@H]1CCCN1C(=O)CCCc1ccc(O)cc1)C(=O)NCCCCCC(=O)O (stereo partly specified) | 0 | -4 | -2 | 1 | -4 | -4 | -1 | 2 | – | – | – | – | – | – | – | – | – | – | – | – | Change (Canis familiaris [25]): 5%; Change (Canis familiaris [10]): 5%; Change (Canis familiaris [11]): 1%; Change (Canis familiaris [12]): -6%
CC(Cc1ccccc1)(NC(=O)[C@@H]1CCCN1C(=O)CCCc1ccc(O)cc1)C(=O)N[C@@H](CCCN=C(N)N)C(=O)O (stereo partly specified) | – | – | – | – | – | – | – | – | 0 | 0 | 11 | -12 | 12 | -4 | 0 | 2 | 8 | 0 | -11 | -9 | –
N=C(N)NCCC[C@H](NC(=O)[C@@H](Cc1ccccc1)NC(=O)[C@@H]1CCCN1C(=O)CCCc1ccccc1)C(=O)O | – | – | – | – | – | – | – | – | 0 | -3 | 4 | -3 | 2 | 0 | -2 | 1 | 3 | 0 | -4 | -1 | –
Cl.NCCCNC(=O)[C@@H]1Cc2ccccc2CN1C(=O)CCCc1ccc(O)cc1 | – | – | – | – | – | – | – | – | -2 | 1 | 5 | -6 | 6 | -2 | -1 | -1 | 3 | -2 | -6 | -6 | –
O=C(NCC(=O)N1CCC[C@H]1C(=O)O)[C@@H](Cc1ccccc1)NC(=O)[C@@H]1CCCN1C(=O)CCCc1ccc(O)cc1 ({Butanoyl(4-(4-HOPh))}-P[dF]GP-OH) | 0 | -1 | -2 | -1 | 0 | 1 | -2 | -1 | – | – | – | – | – | – | – | – | – | – | – | – | Change (Canis familiaris [25]): -1%; Change (Canis familiaris [10]): -1%; Change (Canis familiaris [11]): 2%; Change (Canis familiaris [12]): -1%
N=C(N)NCCC[C@H](NC(=O)[C@H](Cc1ccccc1)NC(=O)[C@@H]1CCCN1C(=O)c1ccccc1)C(=O)O (Bz-Pro-Phe-Arg-OH) | – | – | – | – | – | – | – | – | 0 | 0 | -10 | 2 | 0 | 4 | 0 | 1 | 3 | 0 | 11 | 0 | –
CC(Cc1ccccc1)(NC(=O)[C@@H]1CCCN1)C(=O)N1CCC[C@H]1C(=O)O (stereo partly specified) (H-Pro-[ξαMeF]-Pro-OH) | – | – | – | – | – | – | – | – | 0 | 0 | 8 | 1 | 0 | 1 | 0 | 0 | 0 | -3 | -10 | 0 | –
CC(Cc1ccccc1)(NC(=O)[C@@H]1CCCN1C(=O)CCCCc1ccccc1)C(=O)N[C@@H](CCCN=C(N)N)C(=O)O (stereo partly specified) | – | – | – | – | – | – | – | – | -1 | -1 | 3 | -2 | 1 | 1 | 6 | 3 | 4 | 1 | -2 | 1 | –
N=C(N)NCCC[C@H](NC(=O)[C@H](Cc1ccccc1)NC(=O)[C@@H]1CCCN1C(=O)CCCc1ccccc1)C(=O)O | – | – | – | – | – | – | – | – | 1.7 | 2 | -1.7 | -5.7 | 4 | 1 | -1.7 | 0.3 | 5.3 | -0.7 | 1 | -3.7 | –
N=C(N)NCCC[C@H](NC(=O)[C@@H]1Cc2ccccc2CN1C(=O)CCCc1ccc(O)cc1)C(=O)O | -1 | 11 | 0 | -2 | 2 | 1 | -6 | 1 | – | – | – | – | – | – | – | – | – | – | – | – | Change (Canis familiaris [25]): -1%; Change (Canis familiaris [10]): -12%; Change (Canis familiaris [11]): 7%; Change (Canis familiaris [12]): 0%
CC(Cc1ccccc1)(NC(=O)[C@@H]1CCCN1C(=O)Cc1ccccc1)C(=O)N[C@@H](CCCN=C(N)N)C(=O)O (stereo partly specified) (PhAc-Pro-[ξαMeF]-Arg-OH) | – | – | – | – | – | – | – | – | -2 | 9 | -2 | -4 | 0 | 0 | 0 | 0 | 4 | 5 | 7 | 0 | –
COc1ccc(CC(C)(NC(=O)[C@@H]2CCCN2C(=O)CCCc2ccc(O)cc2)C(=O)NCCCN)cc1OC.Cl (stereo partly specified) | 1.5 | -10 | -1 | -1.5 | 16.5 | 0.5 | -11 | -2 | – | – | – | – | – | – | – | – | – | – | – | – | Change (Canis familiaris [25]): -15.5%; Change (Canis familiaris [10]): 10.5%; Change (Canis familiaris [11]): 13.5%; Change (Canis familiaris [12]): 1.5%
CC(Cc1ccccc1)(NC(=O)[C@@H]1CCCN1C(=O)CCCc1ccccc1)C(=O)N[C@@H](CCCN=C(N)N)C(=O)O (stereo partly specified) | – | – | – | – | – | – | – | – | 0 | -3.6 | 1 | 3 | 4.6 | 3 | -1 | 2.8 | 0 | 1 | 0 | -1.8 | –
